Compounds with a hit are over-represented: about 1.6% of the library has one in this group of screens.
PAD4 FP inh: inhibitors of human PAD4 | Q9UM07 | recombinant PAD4, RCA probe fluorescence polarization | inhibition, % at 6.36 µM | hit rate 0.41% among 330,000;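 active = percent inhibition above a cutoff equal to the mean of all tested compounds plus 3 SD, cut at about 15% in these data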;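 note: 0% = PAD4 with RCA probe and DMSO and 100% = probe without PAD4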
Apaf-1 inh: inhibitors of human Apaf-1 apoptosome | O14727 | reconstituted apoptosome caspase-3 activity, DEVD-Rh110 fluorescence | inhibition, % at 20 µM | hit rate 0.71% among 330,000 | AID 489030; active = inhibition of at least 40% at 20 µM;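 note: plate controls were DMSO wells for no effect and DEVD-CHO caspase inhibitor wells for full effect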
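Assay system: Apoptosome proteins | Medium: pH 7.5 Hepes buffer with CHAPS, BSA, DTT | Also added: Cytochrome c and DEVD-Rh110 substrate | Times: 30 min plus 50 min, RT | Detection: Rhodamine 110 fluorescence at Ex 480/Em 540 nm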
GSTO1 inh: blocks human GSTO1 in RBBP9 counter-screen. recombinant GSTO1, activity-based probe fluorescence polarization. inhibition, % at 5.96 µM. hit rate 1.1% among 300,000. AID 1974;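 active = inhibition above the campaign mean inhibition plus 3 SD, cut at about 35% in these data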;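 note: 0% = GSTO1-1 with DMSO and 100% = wells lacking GSTO1-1 enzyme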
TDP2 inh: TDP2 (human) inhibition, absorbance primary screen; inhibition, % at 12.8 µM; AID 720702; O95551; hit rate 0.34% among 370,000; recombinant TDP2, T5PNP hydrolysis, p-nitrophenol absorbance 415 nm;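 active = inhibition above the mean of all tested compounds plus 3 SD, set per campaign, cut at about 25% in these data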;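 note: 0% = DMSO with enzyme and 100% = buffer with substrate but no TDP2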
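Material: recombinant human TDP2; quantity: TDP2 enzyme at 120 nM final; medium: Tris-HCl pH 7.5 with MgCl2; compound: single concentration, 12.8 µM nominal, with 1% DMSO; incubation: 2 h enzyme incubation at 37 °C; signal: epi absorbance; measure: percent inhibition; benchmarks: high control without enzyme, low control DMSO plus TDP2; repeats: singlicate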
GASC-1 inh: inhibitors of human GASC-1 (JMJD2C) demethylase | Q9H3R0 | GST-JMJD2C(1-420) H3K9me3 demethylation, DELFIA europium | inhibition, % at 2.35 µM | hit rate 0.069% among 330,000 | AID 2099;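 active = more than half of a compound's replicate wells show inhibition beyond 50%, single wells judged on their own value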;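 note: signal counts dimethyl H3K9 product captured on neutravidin plate; 0% = median of DMSO wells and 100% = 0.3 times that DMSO median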
UBC9 SUMO inh: blocks human SUMOylation mediated by UBC9 | inhibition, % at 35 µM | hit rate 0.36% among 290,000 | HTRF SUMOylation assay, SAE1/SAE2 + UBC9, in vitro | AID 2006; in the data active = inhibition above about 50%, passing the limit was not always enough
GSTO1 confirm: GSTO1 (human) inhibition, confirmation. shares compounds with GSTO1 inh. recombinant GSTO1, probe fluorescence polarization. inhibition, % at 5.96 µM. hit rate 54% among 2,400;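 active = inhibition above the primary screen's cutoff, its mean inhibition plus 3 SD, cut at about 35% in these data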;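 note: loss of polarization as inhibitors block binding of rhodamine sulfonate ester activity probe; 0% = GSTO1 with DMSO and 100% = wells lacking GSTO1 enzyme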
GSTO1 recomb ABPP: GSTO1 (human) inhibition by gel ABPP. hit rate 30% among 130. AID 463110. inhibition, % at 1 µM. recombinant GSTO1, gel ABPP SE-Rh probe fluorescence. shares compounds with GSTO1 inh;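 active = inhibition of the enzyme GSTO1 above about 75%, limit read from the data; inactive = inhibition below that limit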
* hit, by the source's call; ! = not confirmed by another sample.

What do the screens show for `C=CCN1C[C@H](C)N(C(c2ccc(C(=O)N(CC)CC)cc2)c2cccc(OC)c2)CC1C` (some centres not stated)?
TDP2 inh: -3

Results for CC(C)Oc1ccc(Cc2c(O)[nH]c(=O)[nH]c2=O)cc1 ?
PAD4 FP inh: -2; Apaf-1 inh: -23; GSTO1 inh: 40*; TDP2 inh: 1; GASC-1 inh: 47; UBC9 SUMO inh: 11; GSTO1 confirm: 5

What do the screens show for `O=C(O)c1cc(S(=O)(=O)N2CC3CC(C2)c2cccc(=O)n2C3)ccc1F` (configuration not stated)?
TDP2 inh: 1

Results for COC(=O)C1C(c2ccc(Cl)cc2)CC2CCC1N2C (configuration not stated) ?
TDP2 inh: 4

What do the screens show for `CN1C(=O)NC(=O)/C(=C/c2ccc([N+](=O)[O-])o2)C1=O`?
PAD4 FP inh: 1; Apaf-1 inh: -1; GSTO1 inh: 17; TDP2 inh: 9; GASC-1 inh: -9; UBC9 SUMO inh: 18

How did O=C(NC1(C(F)(F)F)Oc2ccccc2O1)N1CCC2(CC1)OCCO2 do in these assays?
PAD4 FP inh: 0; Apaf-1 inh: -23; GSTO1 inh: 42*; TDP2 inh: 3; GASC-1 inh: 6; UBC9 SUMO inh: 6; GSTO1 confirm: 9

What do the screens show for `CCN1CCN(Cc2cc3c(cc2[N+](=O)[O-])OCO3)CC1`?
PAD4 FP inh: -10; Apaf-1 inh: 1; GSTO1 inh: 38*; TDP2 inh: 9; GASC-1 inh: 24; UBC9 SUMO inh: -9; GSTO1 confirm: 19

How did CC1CCCN(C(=O)CCl)C1 (configuration not stated) do in these assays?
PAD4 FP inh: 1; Apaf-1 inh: -3; GSTO1 inh: 66*; TDP2 inh: 7; GASC-1 inh: -11; UBC9 SUMO inh: 6; GSTO1 confirm: 84*; GSTO1 recomb ABPP: 57

Results for CCCCOCCCn1c(N)c(C(=O)OC(C)COC)c2nc3ccccc3nc21 (configuration not stated) ?
PAD4 FP inh: -4; Apaf-1 inh: 0; GSTO1 inh: 25; TDP2 inh: -7; GASC-1 inh: 0; UBC9 SUMO inh: 20

Results for O=C1NC(=O)C(=CN2CCc3ccccc32)C(=O)N1 ?
PAD4 FP inh: -8; Apaf-1 inh: -3; GSTO1 inh: 39*; TDP2 inh: 21; GASC-1 inh: 11; UBC9 SUMO inh: 43; GSTO1 confirm: 5

How did Cc1nc(CCl)cc(=O)[nH]1 do in these assays?
PAD4 FP inh: 0; Apaf-1 inh: 6; GSTO1 inh: 69*; TDP2 inh: 7; GASC-1 inh: 13; UBC9 SUMO inh: 6; GSTO1 confirm: 77*; GSTO1 recomb ABPP: 17

How did S=P(c1ccccc1)(c1ccccc1)c1c[n+](Cc2ccccc2)c2ccccn12 do in these assays?
TDP2 inh: -5

Results for CC1C2Cc3ccc(O)cc3C1(C)CCN2CC1CC1 (configuration not stated) ?
TDP2 inh: 1

Results for CCOCN(C(=O)CCl)c1c(C)cccc1CC ?
PAD4 FP inh: 0; Apaf-1 inh: 14; GSTO1 inh: 83*; TDP2 inh: 21; GASC-1 inh: -5; GSTO1 confirm: 92*; GSTO1 recomb ABPP: 0

How did CN(C)[C@@H]1C(=O)C(C(N)=O)=C(O)[C@@]2(O)C(=O)C3=C(O)c4c(O)cccc4[C@@](C)(O)C3[C@H](O)C12 (some centres not stated) do in these assays?
PAD4 FP inh: -1; Apaf-1 inh: -13; GSTO1 inh: 62*; TDP2 inh: 14; GASC-1 inh: 20; GSTO1 confirm: 66*!

Source: PubChem BioAssay
